The values that follow come from ChEMBL document CHEMBL6134796, “Development and Evaluation of Indole-Based Phospholipase D Inhibitors for Lung Cancer Immunotherapy” (J Med Chem, 2025).

Data set [1] has as its target Tubulin beta (Homo sapiens) (UniProt P68371+Q9H4B7+Q13509+P04350+Q3ZCM7+P07437+Q13885+Q9BVA1+Q9BUF5+A6NNZ2). The data set is described as follows: Binding affinity to beta-tubulin in human A549 cells assessed as protection against pronase E-mediated proteolysis at 2 to 20 uM incubated for 1 hr by DARTS assay. Format: cell-based. Particulars: dose 2-20 µM. An outline of the steps:
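A549 lysates made in buffer with protease and phosphatase inhibitors. Lysates were incubated with compound for 1 h at room temperature, then digested with Pronase for 10 min at RT. Digestion was quenched in SDS loading buffer by boiling 5 min. PLD1 and β-tubulin were detected by immunoblot.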

In data set [2] the test system is A549. The data set is described as follows: Inhibition of PLD1 F789A mutant (unknown origin) overexpressed in human A549 cells. In kind it is cell-based. In a few lines: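 A549 cells transfected with wild-type PLD1, PLD1 mutants (L425A, F614A, F789A) or PLD2, then compound-treated. PLD activity measured as [3H]phosphatidylbutanol formed in the presence of 1-butanol after [3H]myristic acid labeling, expressed as % of total lipid cpm. At least three independent experiments.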

Data set [3] deals with HCT-116. In words: Cytotoxicity against human HCT-116 cells assessed as inhibition of cell growth incubated for 48 hrs by WST-1 assay. In kind it is functional, cell-based. Particulars: HCT-116, 48 h. On the technique in general: Tetrazolium dyes change colour on reduction, which living cells bring about.
The subject of another data set is NCI-H460. The data set is described as follows: Cytotoxicity against human NCI-H460 cells assessed as inhibition of cell growth incubated for 48 hrs by WST-1 assay. Format: functional, cell-based. Particulars: NCI-H460, 48 h. In a few lines:
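WST-1 viability assay. Cells seeded at 5 × 10^3 per well and incubated 24 h at 37 °C, then exposed to drug for 48 h. Absorbance read at 450 nm, in triplicate. IC50 taken as the concentration giving 50% growth inhibition versus control.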

For data set [4], the system named is A549. The data set is described as follows: Cytotoxicity against human A549 cells assessed as increase in cell death rate by WST-1 assay. In kind it is functional, cell-based. Particulars: time 2-48 hrs.
The test system of data set [5] is A549. The data set is described as follows: Inhibition of cell proliferation in human A549 cells assessed as reduction in Ki-67 expression. Format: functional, cell-based. An outline of the steps:
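A549 cells immunostained for Ki67 with fluorescent secondary antibody; nuclei counterstained with 1 μM Hoechst 33342; confocal imaging; at least three independent experiments, mean ± SEM.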

Data set [6] concerns A549. The data set is described as follows: Inhibition of cell migration in human A549 cells measured after 24 hrs by crystal violet staining based light microscopic analysis. Format: functional.
In data set [7] the test system is A549. The data set is described as follows: Downregulation of CD24 expression in human A549 cells by flow cytometry analysis. In kind it is functional, cell-based. In a few lines: (§1)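 A549 cells treated with compound. Surface "don't eat-me" and "eat-me" markers measured by flow cytometry.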
On the technique in general: A flow cytometer gives signals particle by particle.

For data set [8], the system named is A549. The data set is described as follows: Downregulation of CD47 expression in human A549 cells by flow cytometry analysis. In kind it is functional, cell-based. In a few lines: as §1
For data set [9], the system named is A549. The data set is described as follows: Downregulation of PD-L1 expression in human A549 cells by flow cytometry analysis. Format: functional, cell-based. An outline of the steps:
as §1

For data set [10], the system named is A549. The data set is described as follows: Upregulation of CRT expression in human A549 cells by flow cytometry analysis. In kind it is functional, cell-based. An outline of the steps:
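A549 cells treated with compound; surface "eat-me" and "don't eat-me" signal proteins measured by flow cytometry; at least three independent experiments, mean ± SEM.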

The subject of data set [11] is A549. The data set is described as follows: Induction of apoptosis in human A549 cells measured up to 48 hrs in presence of gemcitabine by Annexin V-FITC and PI staining based flow cytometry analysis. Format: functional, cell-based. An outline of the steps: (§2)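 A549 cells given compound, gemcitabine, or both. Apoptosis assessed by PI staining, annexin V flow cytometry, cleaved PARP immunoblot, and caspase-3 activity. For caspase-3: drugs at 10 μM for 48 h, then 1 μM NucView 488 substrate for 30 min, with 1 μM Hoechst 33342, read by plate fluorescence.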

Data set [12] relates to A549. The data set is described as follows: Induction of apoptosis in human A549 cells assessed as increase in cleaved PARP activity measured up to 48 hrs in presence of gemcitabine by flow cytometry analysis. In kind it is functional, cell-based. In a few lines:
as §2

Data set [13] is described as follows: Metabolic stability in human plasma assessed as parent compound remaining at 10 uM measured after 120 mins. In kind it is ADME, cell-free. Particulars: read-out: Stability. In a few lines: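 Citrated human plasma spiked to final 10 μM, incubated at 37 °C for 0, 30 and 120 min; quenched with acetonitrile containing internal standard, vortexed, centrifuged at 4 °C; parent remaining quantified by LC-MS/MS in MRM mode on C18 column, formic acid water/acetonitrile gradient.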

Data set [14] concerns Lewis lung carcinoma cell line. The data set is described as follows: Antitumor activity against mouse Lewis lung carcinoma cell line allografted in male C57BL/6 mouse model assessed as reduction in tumor formation at 10 mg/kg, po measured every other day for 3 weeks. In kind it is functional, organism-based. An outline of the steps:
(§3)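 Syngeneic model: 6-week-old male C57BL/6 mice given 3 × 10^5 LLC cells in 50 μL PBS subcutaneously in the flank. At day 7, mice were randomized to vehicle PO daily or 10 mg/kg PO every other day for 3 weeks. Caliper volume was taken every 2 days as ([…])/2, with tumor weight at end. Spleen size and weight were recorded. Ki67 and cleaved caspase-3 were scored by IHC (DAB, hematoxylin).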

In data set [15] the test system is Lewis lung carcinoma cell line. In words: Antitumor activity against mouse Lewis lung carcinoma cell line allografted in male C57BL/6 mouse model assessed as recovery of spleen weight at 10 mg/kg, po measured every other day for 3 weeks. Format: functional, organism-based. In a few lines: as §3
For data set [16], the system named is Lewis lung carcinoma cell line. In words: Antitumor activity against mouse Lewis lung carcinoma cell line allografted in male C57BL/6 mouse model assessed as increase in caspase 3 expression at 10 mg/kg, po measured every other day for 3 weeks by IHC analysis. Format: functional, organism-based. In a few lines:
as §3

Data set [17] deals with Lewis lung carcinoma cell line. The data set is described as follows: Antitumor activity against mouse Lewis lung carcinoma cell line allografted in […] male C57BL/6 mouse model assessed as suppression of tumor formation at 10 mg/kg, po measured every other day for 3 weeks. Format: functional, organism-based.
Data set [18] has as its system Lewis lung carcinoma cell line. In words: Antitumor activity against mouse Lewis lung carcinoma cell line allografted in […] male C57BL/6 mouse model assessed as reduction in cell proliferation at 10 mg/kg, po measured every other day for 3 weeks. In kind it is functional, organism-based.
Data set [19] deals with HCT-116. The data set is described as follows: Residual PLD activity in human HCT-116 cells at 10 uM measured after 1 hr by amplex red phospholipase D assay as % of control.
Data set [20] concerns A549. The data set is described as follows: Synergistic antiproliferative activity against human A549 cells assessed as reduction in cell proliferation measured up to 48 hrs in presence of gemcitabine by IncuCyte real-time imaging.
Data set [21] relates to Lewis lung carcinoma cell line. The data set is described as follows: Antitumor activity against mouse Lewis lung carcinoma cell line allografted in male C57BL/6 mouse model assessed as reduction in […] expression at 10 mg/kg, po measured every other day for 3 weeks by IHC analysis.

Broadly, the IC50 is the concentration at which inhibition is half-maximal.

Molecules are shown by their SMILES. Activity calls are given as the source filed them. The rule behind the calls is not given here.

For the compound `O=C(CCc1c[nH]c2ccccc12)Nc1cc(C(F)(F)F)cc(C(F)(F)F)c1`, the outcome in data set [1] was inactive. In addition, in the data set on A549 [2], the inhibition result is “inactive”. Besides, the IC50 in the data set with HCT-116 [3] worked out at 29 µM; in the data set with NCI-H460, 24.9 µM. In addition, the Activity result in the data set with A549 [4] was “Time-dependent-effect”. The inhibition entry with A549 [5] and in the data set on A549 [6] was “Active” each time. Moreover, the outcome in the data set with A549 [7], with A549 [8], in the data set with A549 [9], with A549 [10], in the data set on A549 [11] and in the data set on A549 [12] was Active. In addition, the result (in data set [14]; in data set [15]; in data set [16]; in [17]; in data set [18]; with A549 [20]) was Active. Further, the result in data set [21] was Active. Also, the remaining at 2 h, 10 µM in [13] worked out at 94.6%. In addition, the level, % of control in the data set on HCT-116 [19] was 26.6%.
